Data taken from ChEMBL document CHEMBL3259768, “Structure-activity relationships for vitamin D3-based aromatic a-ring analogues as hedgehog pathway inhibitors” (J Med Chem, 2014).
Activity calls are given as the source filed them. The rule behind the calls is not given here.

Legend:
[1] = Inhibition of hedgehog signaling pathway-mediated GLI1 mRNA expression in mouse C3H10T1/2 cells assessed as residual activity at 5 uM after 24 hrs by RT-PCR analysis relative to 20alpha-hydroxycholesterol/22(S)-hydroxycholesterol; type: cell-based; conditions: C3H 10T1/2
Method in brief: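 C3H10T1/2 cells co-treated with analogue and the oxysterol Hh activators 20α-hydroxycholesterol plus 22(S)-hydroxycholesterol (5 μM each) for 24 h. Gli1 mRNA measured by qPCR as % of OHC-only control (100%). Analogue at 5 μM, or at 0.5 μM where stated.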

[2] = target: T1, Vitamin D3 receptor (Mus musculus) (UniProt P48281); experiment: Activation of VDR in mouse C3H10T1/2 cells assessed as upregulation of CYP24A1 mRNA expression at 5 uM after 24 hrs by RT-PCR analysis relative to DMSO-treated control; type: cell-based; conditions: C3H 10T1/2
T1 sequence (whole entry): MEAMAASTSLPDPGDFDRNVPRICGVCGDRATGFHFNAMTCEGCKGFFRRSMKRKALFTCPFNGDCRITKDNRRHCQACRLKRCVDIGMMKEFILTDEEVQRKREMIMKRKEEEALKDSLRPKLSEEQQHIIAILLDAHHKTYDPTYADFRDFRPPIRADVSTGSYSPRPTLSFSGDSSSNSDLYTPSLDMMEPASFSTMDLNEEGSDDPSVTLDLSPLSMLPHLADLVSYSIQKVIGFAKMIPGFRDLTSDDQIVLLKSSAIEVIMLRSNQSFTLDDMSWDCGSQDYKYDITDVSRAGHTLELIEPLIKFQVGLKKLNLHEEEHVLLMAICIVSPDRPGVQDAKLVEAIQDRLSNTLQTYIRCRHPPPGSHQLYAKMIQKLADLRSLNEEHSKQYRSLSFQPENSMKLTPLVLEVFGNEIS
Method in brief: (§1)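 Cyp24A1 mRNA read by qPCR after 24 h exposure at 5 μM. Up-regulation normalized to DMSO control, set to 1.0.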

[3] = Inhibition of hedgehog signaling pathway-mediated GLI1 mRNA expression in mouse C3H10T1/2 cells after 24 hrs by RT-PCR analysis; type: cell-based; conditions: for inhibition: C3H 10T1/2; for IC50: C3H 10T1/2, 24 h
Method in brief: (§2)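 OHC-stimulated C3H10T1/2 cells (20α- and 22(S)-hydroxycholesterol, 5 μM each) given analogue at a range of concentrations. Gli1 and Ptch mRNA quantified by qPCR. IC50 given as mean ± SEM of at least two experiments run in triplicate.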

[4] = Inhibition of hedgehog signaling pathway-mediated PTCH mRNA expression in mouse C3H10T1/2 cells after 24 hrs by RT-PCR analysis; type: cell-based; conditions: C3H 10T1/2, 24 h; method in brief: as §2
[5] = Inhibition of hedgehog signaling pathway-mediated GLI1 mRNA expression in mouse ASZ001 cells after 24 hrs by RT-PCR analysis; type: cell-based; conditions: ASZ001, 24 h
Method in brief: (§3)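 ASZ001 (murine BCC) or DAOY (human medulloblastoma) cells given analogue at a range of concentrations. Gli1 and Ptch mRNA quantified by qPCR. IC50 given as mean ± SEM of at least two experiments in triplicate.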

[6] = target: T1, Vitamin D3 receptor (Mus musculus); experiment: Activation of VDR in mouse ASZ001 cells assessed as upregulation of CYP24A1 mRNA expression at 5 uM after 24 hrs by RT-PCR analysis relative to DMSO-treated control; type: cell-based; method in brief: as §1
[7] = Inhibition of hedgehog signaling pathway-mediated GLI1 mRNA expression in human DaOY cells after 24 hrs by RT-PCR analysis; type: cell-based; method in brief: as §3
[8] = target: T2, Vitamin D3 receptor (Homo sapiens) (UniProt P11473); experiment: Activation of VDR in human DaOY cells assessed as upregulation of CYP24A1 mRNA expression at 5 uM after 24 hrs by RT-PCR analysis relative to DMSO-treated control; type: cell-based; method in brief: as §1
T2 sequence (whole entry): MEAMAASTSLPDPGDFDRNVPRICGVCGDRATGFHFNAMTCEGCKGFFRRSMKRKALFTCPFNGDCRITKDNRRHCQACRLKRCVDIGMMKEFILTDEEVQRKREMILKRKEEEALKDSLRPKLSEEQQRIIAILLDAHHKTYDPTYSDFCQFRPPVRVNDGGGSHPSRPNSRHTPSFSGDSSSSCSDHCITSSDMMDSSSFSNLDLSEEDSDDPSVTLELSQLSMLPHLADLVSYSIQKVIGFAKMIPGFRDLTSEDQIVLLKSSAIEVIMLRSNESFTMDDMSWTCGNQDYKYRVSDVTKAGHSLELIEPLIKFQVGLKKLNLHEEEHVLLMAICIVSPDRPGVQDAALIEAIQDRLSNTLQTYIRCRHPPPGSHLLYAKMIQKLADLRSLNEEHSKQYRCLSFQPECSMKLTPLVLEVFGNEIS

[9] = Inhibition of hedgehog signaling pathway-mediated PTCH mRNA expression in human DaOY cells after 24 hrs by RT-PCR analysis; type: cell-based; method in brief: as §3
[10] = target: Protein smoothened (Homo sapiens) (UniProt Q99835); experiment: Displacement of BODIPY-cyclopamine from full length human SMO receptor overexpressed in HEK293T cells up to 10 uM after 4 hrs by flow cytometric analysis; type: cell-based; conditions: HEK-293T
Method in brief: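 HEK293T cells transfected overnight with Myc-tagged full-length human Smo plasmid, split, then 2 days post-transfection incubated in DMEM/10% FBS with BODIPY-cyclopamine (5 nM) and test compound at 37 °C for 4 h. Cells trypsinized and resuspended in PBS. Bound BODIPY-cyclopamine read by flow cytometry. Transfection checked by anti-Myc staining. Representative experiment in triplicate.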

[11] = target: Protein smoothened (Homo sapiens) (UniProt Q99835); experiment: Displacement of BODIPY-cyclopamine from full length human SMO receptor overexpressed in HEK293T cell membranes up to 10 uM after 5 hrs by fluorescence polarization assay; conditions: HEK-293T
Method in brief: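 Membranes from HEK293T cells transfected with full-length human Smo, collected 24 h post-transfection. Cells lysed in hypotonic buffer (50 mM Tris-HCl, 1 mM EDTA, pH 7.5, protease inhibitors) by syringe passage. Membranes pelleted at 20000g after a 500g spin. Membranes (10 μg/well) incubated with BODIPY-cyclopamine (5 nM) and compound at 30 °C for 5 h. Fluorescence polarization at ex 485/em 528. Triplicate.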

[12] = Inhibition of hedgehog signaling pathway-mediated GLI1 mRNA expression in mouse C3H10T1/2 cells after 24 hrs by RT-PCR analysis in presence of GDC-0449; type: cell-based; conditions: C3H 10T1/2
[13] = Activation of hedgehog signaling pathway in non-targeting siRNA treated mouse C3H10T1/2 cells assessed as effect on VDR expression at 5 uM after 24 hrs by qPCR analysis; type: cell-based; conditions: C3H 10T1/2
Method in brief: (§4)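 C3H10T1/2 cells transfected 24 h after seeding with mouse VDR-specific or nontargeting siRNA plus Lipofectamine 2000 in medium with 0.5% FBS for 6 h, then complete medium overnight. Treated 24 h post-transfection (5 μM; calcitriol 0.5 μM). RNA and cDNA prepared 24 h later (48 h post-transfection), then qPCR of VDR, Gli1 and Cyp24A1. Representative experiment in triplicate.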

[14] = Inhibition of hedgehog signaling pathway in non-targeting siRNA treated mouse C3H10T1/2 cells assessed as effect on VDR expression at 5 uM after 24 hrs by qPCR analysis; type: cell-based; conditions: C3H 10T1/2; method in brief: as §4
[15] = Activation of hedgehog signaling pathway in VDR-knockdown mouse C3H10T1/2 cells assessed as effect on VDR expression at 5 uM after 24 hrs by qPCR analysis; type: cell-based; conditions: C3H 10T1/2; method in brief: as §4
[16] = Inhibition of hedgehog signaling pathway in VDR-knockdown mouse C3H10T1/2 cells assessed as effect on VDR expression at 5 uM after 24 hrs by qPCR analysis; type: cell-based; conditions: C3H 10T1/2; method in brief: as §4
[17] = tested on: C3H 10T1/2; experiment: Effect on CYP24A1 RNA level in non-targeting siRNA treated mouse C3H10T1/2 cells at 5 uM after 24 hrs by qPCR analysis; type: functional, cell-based; method in brief: as §4
[18] = tested on: C3H 10T1/2; experiment: Effect on CYP24A1 RNA level in VDR-knockdown mouse C3H10T1/2 cells at 5 uM after 24 hrs by qPCR analysis; type: functional, cell-based
[19] = Inhibition of hedgehog signaling pathway-mediated PTCH mRNA expression in mouse ASZ001 cells up to 10 uM after 24 hrs by RT-PCR analysis; type: cell-based
[20] = Inhibition of hedgehog signaling pathway in VDR-knockdown mouse C3H10T1/2 cells assessed as downregulation of GLI1 expression at 5 uM after 24 hrs by qPCR analysis; type: cell-based; conditions: C3H 10T1/2; method in brief: as §4
[21] = Inhibition of hedgehog signaling pathway in non-targeting siRNA treated mouse C3H10T1/2 cells assessed as downregulation of GLI1 expression at 5 uM after 24 hrs by qPCR analysis; type: cell-based; conditions: C3H 10T1/2; method in brief: as §4
[22] = Activation of hedgehog signaling pathway in non-targeting siRNA treated mouse C3H10T1/2 cells assessed as effect on VDR expression at 0.5 uM after 24 hrs by qPCR analysis; type: cell-based; conditions: C3H 10T1/2
[23] = Inhibition of hedgehog signaling pathway in non-targeting siRNA treated mouse C3H10T1/2 cells assessed as effect on VDR expression at 0.5 uM after 24 hrs by qPCR analysis; type: cell-based; conditions: C3H 10T1/2
[24] = Activation of hedgehog signaling pathway in VDR-knockdown mouse C3H10T1/2 cells assessed as effect on VDR expression at 0.5 uM after 24 hrs by qPCR analysis; type: cell-based; conditions: C3H 10T1/2
[25] = Inhibition of hedgehog signaling pathway in VDR-knockdown mouse C3H10T1/2 cells assessed as effect on VDR expression at 0.5 uM after 24 hrs by qPCR analysis; type: cell-based; conditions: C3H 10T1/2
[26] = tested on: C3H 10T1/2; experiment: Effect on CYP24A1 RNA level in non-targeting siRNA treated mouse C3H10T1/2 cells at 0.5 uM after 24 hrs by qPCR analysis; type: functional, cell-based

Chain of Protein smoothened (Homo sapiens) (Q99835 whole entry): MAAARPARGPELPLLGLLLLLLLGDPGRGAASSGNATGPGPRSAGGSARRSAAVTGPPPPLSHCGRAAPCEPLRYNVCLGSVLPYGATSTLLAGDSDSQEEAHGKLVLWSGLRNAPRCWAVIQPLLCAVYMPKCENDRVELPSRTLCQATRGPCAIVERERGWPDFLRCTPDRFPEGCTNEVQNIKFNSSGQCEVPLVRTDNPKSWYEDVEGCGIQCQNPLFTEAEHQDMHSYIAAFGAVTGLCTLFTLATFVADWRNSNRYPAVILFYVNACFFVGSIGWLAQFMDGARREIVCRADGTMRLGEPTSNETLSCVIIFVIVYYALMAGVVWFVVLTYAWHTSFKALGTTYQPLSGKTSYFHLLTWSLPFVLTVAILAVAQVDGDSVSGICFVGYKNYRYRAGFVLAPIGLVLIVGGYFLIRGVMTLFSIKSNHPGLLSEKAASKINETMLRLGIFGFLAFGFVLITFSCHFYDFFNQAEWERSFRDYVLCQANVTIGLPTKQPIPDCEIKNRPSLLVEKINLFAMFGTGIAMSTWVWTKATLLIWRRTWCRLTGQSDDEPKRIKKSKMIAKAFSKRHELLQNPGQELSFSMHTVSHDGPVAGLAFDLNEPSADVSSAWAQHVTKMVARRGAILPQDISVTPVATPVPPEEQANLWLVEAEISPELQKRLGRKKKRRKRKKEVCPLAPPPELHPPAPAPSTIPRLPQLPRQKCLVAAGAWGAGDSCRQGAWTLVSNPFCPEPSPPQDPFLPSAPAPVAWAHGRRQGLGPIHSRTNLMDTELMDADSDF

Structure (SMILES)	Activity [1]	fold change (FC) [2]	inhibition [3]	IC50 [3]	IC50 [4]	IC50 [5]	fold change (FC) [6]	IC50 [7]	fold change (FC) [8]	IC50 [9]	inhibition [10]	inhibition [11]	inhibition [12]	Activity [13]	inhibition [14]	Activity [15]	inhibition [16]	Activity [17]	further results
CC(C)CCC[C@@H](C)[C@H]1CC[C@H]2[C@@H](OC(=O)c3cccc(O)c3)CCC[C@]12C	1.9%	22.2	Dose-dependent effect	0.74 µM	1.1 µM	5.2 µM	1.9	3.7 µM	1.9	3.6 µM	inactive	inactive	Active	inactive	inactive	inactive	inactive	Active	Activity [18]: inactive
C=C1CC[C@H](O)C/C1=C/C=C1\CCC[C@]2(C)[C@@H]([C@H](C)CCCC(C)C)CC[C@@H]12 [CHOLECALCIFEROL]	35.7%	8340	Dose-dependent effect	4.1 µM	2.9 µM	2.1 µM	764	> 10 µM	149	> 10 µM	inactive	inactive	Active	Active	Active	Active	Active	Active	inhibition [19]: inactive; inhibition [20]: inactive; inhibition [21]: Active
C=C1/C(=C\C=C2/CCC[C@]3(C)[C@@H]([C@H](C)CCCC(C)(C)O)CC[C@@H]23)C[C@@H](O)C[C@@H]1O	–	–	–	–	–	–	–	–	–	–	–	–	–	–	–	–	–	–	Activity [22]: Active; inhibition [23]: Active; Activity [24]: Active; inhibition [25]: Active; Activity [26]: Active
